Data taken from ChEMBL document CHEMBL1955865, “Synthesis of novel spirooxindole derivatives by one pot multicomponent reaction and their antimicrobial activity” (2012).
≈ marks a conversion by molar mass, not a printed value.

Tested on: Klebsiella aerogenes
Experiment: Antibacterial activity against Enterobacter aerogenes MTCC 111 at 1000 ug/disc after 24 hrs by disc diffusion assay
Format: functional
Conditions: MTCC 111, 24 h, read-out: IZ
In short: (§1)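 Disc diffusion on Mueller Hinton agar. Cultures (about 10^4 CFU/ml) were swabbed on and dried 10 min. Discs loaded at 1000 µg/disc were left 30 min at room temperature for diffusion, with a solvent negative control. Plates were incubated 24 h at 37 °C. Inhibition zones were measured in mm, and the experiment was done twice.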

| Compound | zone of inhibition at 1000 µg/disc [mm] |
| --- | --- |
| CN1CC2=C(C(=O)c3ccccc3C2=O)C12C(=O)Nc1ccccc12 (centres undefined) | 10 |
| CN1CC2=C(C(=O)c3ccccc3C2=O)C12C(=O)Nc1ccc(Br)cc12 (centres undefined) | 16 |

Tested on: Salmonella typhimurium
Experiment: Antibacterial activity against Salmonella Typhimurium MTCC 1251 after 24 hrs by two-fold serial dilution method
Format: functional, Salmonella enterica subsp. enterica serovar Typhimurium
Conditions: Salmonella enterica, MTCC 1251, 24 h
In short: (§2)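 Bacteria grown in Mueller Hinton broth for 24 h at 37 °C and diluted to about 10^4 CFU/ml. Compound in 2% DMSO was serially diluted two-fold (1000 to 15.62 µg/ml) in medium in 96-well plates and inoculated. Plates were incubated 24 h at 37 °C. 5 µl of broth was spotted onto MHA, and MIC was taken as the lowest concentration with no visible growth on agar.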

| Compound | MIC [µg/mL] |
| --- | --- |
| CN1CC2=C(C(=O)c3ccccc3C2=O)C12C(=O)Nc1ccccc12 (centres undefined) | 125 (≈ 378 µM) |
| CN1CC2=C(C(=O)c3ccccc3C2=O)C12C(=O)Nc1ccc(Br)cc12 (centres undefined) | 31.2 (≈ 76.4 µM) |

Tested on: Botrytis cinerea
Experiment: Antifungal activity against Botrytis cinerea at 1000 ug/disc after 48 hrs by disc diffusion assay
Format: functional
Conditions: read-out: IZ
In short: (§3)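 Fungal disc diffusion with inoculum from SDA spores (filamentous) or SDB culture (yeast). Test cultures were swabbed on agar, and discs at 1000 µg/disc were left 30 min at room temperature, with a solvent negative control. Plates were incubated 48 h at 27 °C. Zone of inhibition was measured in mm, and the experiment was repeated twice.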

| Compound | zone of inhibition at 1000 µg/disc [mm] |
| --- | --- |
| CN1CC2=C(C(=O)c3ccccc3C2=O)C12C(=O)Nc1ccccc12 (centres undefined) | 10 |
| CN1CC2=C(C(=O)c3ccccc3C2=O)C12C(=O)Nc1ccc(Br)cc12 (centres undefined) | 11 |

Tested on: Salmonella enterica subsp. enterica serovar Paratyphi B
Experiment: Antibacterial activity against Salmonella paratyphi B after 24 hrs by twofold serial dilution method
Format: functional
Conditions: not given
In short: (§4)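 Broth microdilution in MHB following the standard bacterial reference method. Compound was dissolved in DMSO (2%) and serially diluted two-fold from 1000 to 15.62 µg/ml in 96-well plates, with an inoculum of about 10^4 CFU/ml. Streptomycin and ciprofloxacin were positive controls. After 24 h at 37 °C, 5 µl of broth was subcultured on MHA. MIC was the lowest concentration without visible growth on agar.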

| Compound | MIC [µg/mL] |
| --- | --- |
| CN1CC2=C(C(=O)c3ccccc3C2=O)C12C(=O)Nc1ccccc12 (centres undefined) | 250 (≈ 757 µM) |
| CN1CC2=C(C(=O)c3ccccc3C2=O)C12C(=O)Nc1ccc(Br)cc12 (centres undefined) | 500 (≈ 1220 µM) |

Tested on: Klebsiella pneumoniae
Experiment: Antibacterial activity against Klebsiella pneumoniae MTCC 109 at 1000 ug/disc after 24 hrs by disc diffusion assay
Format: functional
Conditions: MTCC 109, 24 h, read-out: IZ
In short: as §1

| Compound | zone of inhibition at 1000 µg/disc [mm] |
| --- | --- |
| CN1CC2=C(C(=O)c3ccccc3C2=O)C12C(=O)Nc1ccccc12 (centres undefined) | 13 |
| CN1CC2=C(C(=O)c3ccccc3C2=O)C12C(=O)Nc1ccc(Br)cc12 (centres undefined) | 10 |

Tested on: Staphylococcus aureus
Experiment: Antibacterial activity against methicillin-resistant Staphylococcus aureus after 24 hrs by twofold serial dilution method
Format: functional
Conditions: not given
In short: as §4

| Compound | MIC [µg/mL] |
| --- | --- |
| CN1CC2=C(C(=O)c3ccccc3C2=O)C12C(=O)Nc1ccccc12 (centres undefined) | 250 (≈ 757 µM) |
| CN1CC2=C(C(=O)c3ccccc3C2=O)C12C(=O)Nc1ccc(Br)cc12 (centres undefined) | 250 (≈ 611 µM) |

Tested on: Proteus vulgaris
Experiment: Antibacterial activity against Proteus vulgaris MTCC 1771 after 24 hrs by twofold serial dilution method
Format: functional
Conditions: MTCC 1771, 24 h
In short: as §2

| Compound | MIC [µg/mL] |
| --- | --- |
| CN1CC2=C(C(=O)c3ccccc3C2=O)C12C(=O)Nc1ccccc12 (centres undefined) | 250 (≈ 757 µM) |
| CN1CC2=C(C(=O)c3ccccc3C2=O)C12C(=O)Nc1ccc(Br)cc12 (centres undefined) | 125 (≈ 305 µM) |

Tested on: Proteus vulgaris
Experiment: Antibacterial activity against Proteus vulgaris MTCC 1771 at 1000 ug/disc after 24 hrs by disc diffusion assay
Format: functional
Conditions: MTCC 1771, 24 h, read-out: IZ
In short: as §1

| Compound | zone of inhibition at 1000 µg/disc [mm] |
| --- | --- |
| CN1CC2=C(C(=O)c3ccccc3C2=O)C12C(=O)Nc1ccccc12 (centres undefined) | 11 |
| CN1CC2=C(C(=O)c3ccccc3C2=O)C12C(=O)Nc1ccc(Br)cc12 (centres undefined) | 12 |

Tested on: Candida albicans
Experiment: Antifungal activity against Candida albicans MTCC 227 after 48 to 72 hrs by twofold serial dilution method
Format: functional
Conditions: not given
In short: (§5)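 Broth two-fold serial dilution, 1000 to 15.62 µg/ml, with compound dissolved in 2% DMSO, in 96-well plates. Filamentous fungal spores came from 10-day SDA slants at 28 °C, and yeast from SDB grown 48 h at 28 °C. Incubation was 48-72 h at 28 °C. MIC was the lowest concentration with no visible fungal growth.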

| Compound | MIC [µg/mL] |
| --- | --- |
| CN1CC2=C(C(=O)c3ccccc3C2=O)C12C(=O)Nc1ccccc12 (centres undefined) | 125 (≈ 378 µM) |
| CN1CC2=C(C(=O)c3ccccc3C2=O)C12C(=O)Nc1ccc(Br)cc12 (centres undefined) | 500 (≈ 1220 µM) |

Tested on: Micrococcus luteus
Experiment: Antibacterial activity against Micrococcus luteus after 24 hrs by twofold serial dilution method
Format: functional
Conditions: not given
In short: as §2

| Compound | MIC [µg/mL] |
| --- | --- |
| CN1CC2=C(C(=O)c3ccccc3C2=O)C12C(=O)Nc1ccccc12 (centres undefined) | 125 (≈ 378 µM) |
| CN1CC2=C(C(=O)c3ccccc3C2=O)C12C(=O)Nc1ccc(Br)cc12 (centres undefined) | 62.5 (≈ 153 µM) |

Tested on: Staphylococcus aureus
Experiment: Antibacterial activity against methicillin-resistant Staphylococcus aureus at 1000 ug/disc after 24 hrs by disc diffusion assay
Format: functional
Conditions: read-out: IZ
In short: (§6)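 Disc diffusion on Mueller Hinton agar. Bacteria were grown 24 h at 37 °C in MHB and diluted to about 10^4 CFU/ml, swabbed onto plates and dried 10 min. Discs were loaded at 1000 μg/disc and held 30 min at room temperature for diffusion. Solvent served as negative control. After 24 h at 37 °C, inhibition zones were read in mm; run twice.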

| Compound | zone of inhibition at 1000 µg/disc [mm] |
| --- | --- |
| CN1CC2=C(C(=O)c3ccccc3C2=O)C12C(=O)Nc1ccccc12 (centres undefined) | 10 |
| CN1CC2=C(C(=O)c3ccccc3C2=O)C12C(=O)Nc1ccc(Br)cc12 (centres undefined) | 12 |

Tested on: not listed separately
Experiment: Antifungal activity against Malassezia pachydermatis after 48 to 72 hrs by twofold serial dilution method
Format: functional
Conditions: not given
In short: as §5

| Compound | MIC [µg/mL] |
| --- | --- |
| CN1CC2=C(C(=O)c3ccccc3C2=O)C12C(=O)Nc1ccccc12 (centres undefined) | 250 (≈ 757 µM) |
| CN1CC2=C(C(=O)c3ccccc3C2=O)C12C(=O)Nc1ccc(Br)cc12 (centres undefined) | 500 (≈ 1220 µM) |

Tested on: not listed separately
Experiment: Antifungal activity against Malassezia pachydermatis at 1000 ug/disc after 48 hrs by disc diffusion assay
Format: functional
Conditions: not given
In short: as §3

| Compound | inhibition zone (IZ) [mm] |
| --- | --- |
| CN1CC2=C(C(=O)c3ccccc3C2=O)C12C(=O)Nc1ccccc12 (centres undefined) | 11 |
| CN1CC2=C(C(=O)c3ccccc3C2=O)C12C(=O)Nc1ccc(Br)cc12 (centres undefined) | 10 |

Tested on: Candida albicans
Experiment: Antifungal activity against Candida albicans MTCC 227 at 1000 ug/disc after 48 hrs by disc diffusion assay
Format: functional
Conditions: MTCC 227, 48 h, read-out: IZ
In short: as §3

| Compound | zone of inhibition at 1000 µg/disc [mm] |
| --- | --- |
| CN1CC2=C(C(=O)c3ccccc3C2=O)C12C(=O)Nc1ccccc12 (centres undefined) | 10 |
| CN1CC2=C(C(=O)c3ccccc3C2=O)C12C(=O)Nc1ccc(Br)cc12 (centres undefined) | 10 |

Tested on: Micrococcus luteus
Experiment: Antibacterial activity against Micrococcus luteus at 1000 ug/disc after 24 hrs by disc diffusion assay
Format: functional
Conditions: read-out: IZ
In short: as §1

| Compound | zone of inhibition at 1000 µg/disc [mm] |
| --- | --- |
| CN1CC2=C(C(=O)c3ccccc3C2=O)C12C(=O)Nc1ccccc12 (centres undefined) | 13 |
| CN1CC2=C(C(=O)c3ccccc3C2=O)C12C(=O)Nc1ccc(Br)cc12 (centres undefined) | 17 |

Tested on: Klebsiella aerogenes
Experiment: Antibacterial activity against Enterobacter aerogenes MTCC 111 after 24 hrs by twofold serial dilution method
Format: functional
Conditions: MTCC 111, 24 h
In short: as §2

| Compound | MIC [µg/mL] |
| --- | --- |
| CN1CC2=C(C(=O)c3ccccc3C2=O)C12C(=O)Nc1ccccc12 (centres undefined) | 250 (≈ 757 µM) |
| CN1CC2=C(C(=O)c3ccccc3C2=O)C12C(=O)Nc1ccc(Br)cc12 (centres undefined) | 62.5 (≈ 153 µM) |

Tested on: Botrytis cinerea
Experiment: Antifungal activity against Botrytis cinerea after 48 to 72 hrs by twofold serial dilution method
Format: functional
Conditions: not given
In short: as §5

| Compound | MIC [µg/mL] |
| --- | --- |
| CN1CC2=C(C(=O)c3ccccc3C2=O)C12C(=O)Nc1ccccc12 (centres undefined) | 125 (≈ 378 µM) |
| CN1CC2=C(C(=O)c3ccccc3C2=O)C12C(=O)Nc1ccc(Br)cc12 (centres undefined) | 250 (≈ 611 µM) |

Tested on: Klebsiella pneumoniae
Experiment: Antibacterial activity against Klebsiella pneumoniae MTCC 109 after 24 hrs by twofold serial dilution method
Format: functional
Conditions: MTCC 109, 24 h
In short: as §2

| Compound | MIC [µg/mL] |
| --- | --- |
| CN1CC2=C(C(=O)c3ccccc3C2=O)C12C(=O)Nc1ccccc12 (centres undefined) | 125 (≈ 378 µM) |
| CN1CC2=C(C(=O)c3ccccc3C2=O)C12C(=O)Nc1ccc(Br)cc12 (centres undefined) | 500 (≈ 1220 µM) |

Tested on: Salmonella enterica subsp. enterica serovar Paratyphi B
Experiment: Antibacterial activity against Salmonella paratyphi B at 1000 ug/disc after 24 hrs by disc diffusion assay
Format: functional
Conditions: read-out: IZ
In short: as §6

| Compound | zone of inhibition at 1000 µg/disc [mm] |
| --- | --- |
| CN1CC2=C(C(=O)c3ccccc3C2=O)C12C(=O)Nc1ccccc12 (centres undefined) | 10 |
| CN1CC2=C(C(=O)c3ccccc3C2=O)C12C(=O)Nc1ccc(Br)cc12 (centres undefined) | 8 |

Tested on: Salmonella typhimurium
Experiment: Antibacterial activity against Salmonella Typhimurium MTCC 1251 at 1000 ug/disc after 24 hrs by disc diffusion assay
Format: functional, Salmonella enterica subsp. enterica serovar Typhimurium
Conditions: Salmonella enterica, MTCC 1251, 24 h; read-out: IZ
In short: as §1

| Compound | zone of inhibition at 1000 µg/disc [mm] |
| --- | --- |
| CN1CC2=C(C(=O)c3ccccc3C2=O)C12C(=O)Nc1ccccc12 (centres undefined) | 12 |
| CN1CC2=C(C(=O)c3ccccc3C2=O)C12C(=O)Nc1ccc(Br)cc12 (centres undefined) | 19 |

Tested on: Staphylococcus aureus
Experiment: Antibacterial activity against Staphylococcus aureus MTCC 96 at 1000 ug/disc after 24 hrs by disc diffusion assay
Format: functional
Conditions: MTCC 96, 24 h, read-out: IZ
In short: as §1

| Compound | zone of inhibition at 1000 µg/disc [mm] |
| --- | --- |
| CN1CC2=C(C(=O)c3ccccc3C2=O)C12C(=O)Nc1ccccc12 (centres undefined) | 15 |
| CN1CC2=C(C(=O)c3ccccc3C2=O)C12C(=O)Nc1ccc(Br)cc12 (centres undefined) | 20 |

Tested on: Staphylococcus aureus
Experiment: Antibacterial activity against Staphylococcus aureus MTCC 96 after 24 hrs by twofold serial dilution method
Format: functional
Conditions: MTCC 96, 24 h
In short: as §2

| Compound | MIC [µg/mL] |
| --- | --- |
| CN1CC2=C(C(=O)c3ccccc3C2=O)C12C(=O)Nc1ccccc12 (centres undefined) | 62.5 (≈ 189 µM) |
| CN1CC2=C(C(=O)c3ccccc3C2=O)C12C(=O)Nc1ccc(Br)cc12 (centres undefined) | 15.6 (≈ 38.2 µM) |
